Published values of several laboratories.
Protocols differ between the studies behind these lines.
Target: Sodium-dependent serotonin transporter (SLC6A4, Homo sapiens, UniProt P31645)

COCc1c(-c2cc3cc(C)cc(OC)c3s2)c2c(N)ncnn2c1CN1CCNC(=O)C1
inhibition (ligand displacement; radioligand; 10 µM): 3%

CC(C)N1CCC[C@H]1CNC(=O)c1cn(C2CCCC2)c(=O)c2c1c1ccccc1n2C
inhibition (ligand displacement; radioligand; 10 µM): 22%

CN(CCN1CCC(OC(=O)Nc2ccccc2-c2ccccc2)CC1)C(=O)c1ccc(CN2CCC(C(N)=O)CC2)cc1
inhibition (ligand displacement; radioligand; 1 µM): -1%

CCN(CC)CCCC[C@H](NC(=O)[C@H](CC(C)C)NC(=O)[C@H](C)NC(=O)[C@H](Cc1ccccc1)NC(=O)c1ccc(C(C)(C)C)cc1)C(=O)N[C@@H](CO)C(=O)OC
inhibition (ligand displacement; radioligand; 10 µM): 5%

Clc1ccc2c(C3CCN(CCc4c[nH]c5ccccc45)CC3)c[nH]c2c1
inhibition (ligand displacement; radioligand; 10 µM): 99%

c1ccc(C(NCCNC(c2ccccc2)c2ccccc2)c2ccccc2)cc1
inhibition (transporter uptake; inhibitor; 10 µM): 29%

C[C@H](NC(=O)Nc1cc2[nH]ncc2c(CO)n1)c1ccccn1
inhibition (cell-free assay; 10 µM): -0.787%

C[C@H](C(=O)N[C@H]1COc2ccccc2[C@@H]1S(C)(=O)=O)c1ccc(F)cc1
inhibition (transporter uptake; inhibitor; 10 µM): 11%

COc1ccc(S(=O)(=O)N2CCCCC2)cc1C
inhibition (ligand displacement; radioligand; 10 µM): < 30%

CCc1ccccc1C(=O)Nc1n[nH]c2c(C)c(F)c(C3C(C#N)=C(C)N(C)C(C)=C3C#N)cc12
inhibition (ligand displacement; 10 µM): -6.24%
